Data published in ChEMBL document CHEMBL1137600, “From docking false-positive to active anti-HIV agent” (J Med Chem, 2007).
Active and inactive are the calls of the source. The calls are words filed in the database; no cut-off is given here.

Experiments:
[1] = test system: MT2; assay: Cytotoxicity against human MT2 cells by MTT assay; format: functional
Summary of the method: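 Human MT-2 cells, MTT colorimetric read-out. CC50 is the concentration giving 50% inhibition of MT-2 cell growth.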

[2] = test system: Human immunodeficiency virus 1; assay: Antiviral activity against HIV1 3B in human MT2 cells by MTT assay; format: functional, organism-based; settings: for EC50: Human immunodeficiency virus 1, 3B
Summary of the method: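 HIV-1 IIIB infection of human MT-2 T-cells; MTT colorimetric read-out of cell protection. Antiviral curves were run in triplicate at each concentration.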

Structure (SMILES)	CC50 [1] [µM]	EC50 [2] [µM]	Activity [2]
Clc1ccc(Nc2nnc(Cc3c(Cl)cccc3Cl)o2)cc1	20	0.82	
Clc1ccc(Cc2nnc(Nc3ccc(Cl)cc3)o2)cc1	> 100		inactive
Cc1cn([C@H]2C=C[C@@H](CO)O2)c(=O)[nH]c1=O [STAVUDINE]	> 100	1.6	
Clc1ccc(Nc2nnc(Cc3c(Cl)cccc3Cl)o2)cc1Cl	> 100	0.31	
Cc1cc(C)cc(Cc2nnc(Nc3ccc(Cl)cc3)o2)c1	> 100		inactive
FC(F)(F)c1cc(Nc2nnc(Cc3c(Cl)cccc3Cl)o2)ccc1Cl	9		inactive
Cc1ccnc2c1NC(=O)c1cccnc1N2C1CC1 [NEVIRAPINE]	> 10		
Cc1cc(Nc2nnc(Cc3c(Cl)cccc3Cl)o2)ccc1Cl	> 100	1.3	
COc1ccc(Cc2nnc(Nc3ccc(C)cc3)o2)cc1OC	61		inactive
O=C1Nc2ccc(Cl)cc2C(C#CC2CC2)(C(F)(F)F)O1 (single isomer, unassigned) [EFAVIRENZ]	3		
Clc1ccc(Nc2nnc(Cc3ccccc3)o2)cc1	31		inactive
Clc1ccc(Nc2nnc(Cc3cccc(Cl)c3)o2)cc1	32	> 10	
c1ccc(Cc2nnc(Nc3ccccc3)o2)cc1	> 100		inactive
COc1cc(Nc2nnc(Cc3c(Cl)cccc3Cl)o2)c(Cl)cc1Cl	9		inactive
